Data published in ChEMBL document CHEMBL2150901, “Synthesis and biological activity of tricyclic cycloalkylimidazo-, pyrimido- and diazepinopurinediones” (Eur J Med Chem, 2011).
Calls of active or inactive are those of the source. No cut-off for these calls is given here.

Experiments:
Mus musculus [1] = experiment: Anticonvulsant activity in F1 albino mouse assessed as protection against subcutaneous pentylenetetrazole-induced seizures at 300 mg/kg, ip after 4 hrs; assay type: functional, organism-based; set-up: dose 300 mg/kg
Summary of the method: (§1)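 Male albino F-1 mice (18–25 g), groups of 1–5 (rotorod 2–8). Compound given ip as a suspension in 0.5% methylcellulose at 30, 100 and 300 mg/kg. Seizures by maximal electroshock or subcutaneous pentylenetetrazole; neurotoxicity by rotorod. Read at 0.5 and 4 h, with some at 0.25, 1 and 2 h. Value is the minimum active dose, with protected (or toxic)/tested animals.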

Adenosine receptor A2a [2] = target: T1, Adenosine receptor A2a (Rattus norvegicus, UniProt P30543); experiment: Displacement of [3H]MSX-2 from rat adenosine A2A receptor in presence of 100 mM NaCl
[3] = target: T2, Adenosine receptor A1 (Rattus norvegicus) (UniProt P25099); experiment: Displacement of [3H]CCPA from adenosine A1 receptor in rat brain cortical membrane at 25 uM; assay type: cell membranes
T2 sequence (whole entry): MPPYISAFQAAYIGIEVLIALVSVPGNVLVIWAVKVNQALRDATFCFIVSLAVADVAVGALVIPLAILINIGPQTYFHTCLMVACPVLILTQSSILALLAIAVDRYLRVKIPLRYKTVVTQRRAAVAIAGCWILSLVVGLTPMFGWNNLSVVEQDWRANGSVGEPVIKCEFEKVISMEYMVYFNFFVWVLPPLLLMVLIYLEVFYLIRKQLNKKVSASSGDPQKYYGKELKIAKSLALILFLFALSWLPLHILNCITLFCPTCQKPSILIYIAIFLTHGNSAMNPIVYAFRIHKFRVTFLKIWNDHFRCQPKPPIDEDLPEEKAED

Mus musculus [4] = experiment: Anticonvulsant activity in F1 albino mouse assessed as protection against subcutaneous pentylenetetrazole-induced seizures at 300 mg/kg, ip after 0.5 hrs; assay type: functional, organism-based; set-up: dose 300 mg/kg; summary of the method: as §1
Mus musculus [5] = experiment: Anticonvulsant activity in F1 albino mouse assessed as protection against maximal electroshock-induced seizures at 300 mg/kg, ip after 4 hrs; assay type: functional, organism-based; set-up: dose 300 mg/kg; summary of the method: as §1
Mus musculus [6] = experiment: Anticonvulsant activity in F1 albino mouse assessed as protection against maximal electroshock-induced seizures at 300 mg/kg, ip after 1 hr; assay type: functional, organism-based; set-up: dose 300 mg/kg; summary of the method: as §1
Mus musculus [7] = experiment: Toxicity in F1 albino mouse assessed as mortality following tonic extension at 300 mg/kg, ip after 1 hr; assay type: organism-based; set-up: dose 300 mg/kg, route intraperitoneal; details: in vivo
Summary of the method: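 Male albino F-1 mice (18–25 g) were dosed i.p. with a suspension in 0.5% methylcellulose in water at 30, 100 and 300 mg/kg. Screening used MES, subcutaneous pentylenetetrazole (ScMet) and rotorod tests, with 1–5 mice per seizure test.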

[8] = target: T3, Adenosine receptor A3 (Homo sapiens) (UniProt P0DMS8); experiment: Displacement of [3H]PSB-11 from human recombinant adenosine A3 receptor expressed in CHO cells at 10 uM; assay type: cell-based
T3 sequence (whole entry): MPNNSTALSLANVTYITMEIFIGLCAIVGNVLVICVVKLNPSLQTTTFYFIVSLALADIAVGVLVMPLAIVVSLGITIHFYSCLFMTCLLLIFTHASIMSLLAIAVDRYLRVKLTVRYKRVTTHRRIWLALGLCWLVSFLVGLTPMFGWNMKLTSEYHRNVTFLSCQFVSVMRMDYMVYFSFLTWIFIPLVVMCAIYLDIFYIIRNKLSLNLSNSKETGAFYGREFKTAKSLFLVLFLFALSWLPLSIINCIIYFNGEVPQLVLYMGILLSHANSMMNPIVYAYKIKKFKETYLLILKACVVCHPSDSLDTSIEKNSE
Summary of the method: (§2)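 CHO cell membranes expressing the human receptor. Radioligands: A1 [3H]CCPA; A2B [3H]ZM241385 or [3H]PSB-603; A3 [3H]PSB-11. […] Potent compounds run at 6–7 concentrations spanning 3 orders of magnitude; Ki ± SEM.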

[9] = target: T4, Adenosine receptor A1 (Homo sapiens) (UniProt P30542); experiment: Displacement of [3H]CCPA from human recombinant adenosine A1 receptor expressed in CHO cells at 10 uM; assay type: cell-based; summary of the method: as §2
T4 sequence (whole entry): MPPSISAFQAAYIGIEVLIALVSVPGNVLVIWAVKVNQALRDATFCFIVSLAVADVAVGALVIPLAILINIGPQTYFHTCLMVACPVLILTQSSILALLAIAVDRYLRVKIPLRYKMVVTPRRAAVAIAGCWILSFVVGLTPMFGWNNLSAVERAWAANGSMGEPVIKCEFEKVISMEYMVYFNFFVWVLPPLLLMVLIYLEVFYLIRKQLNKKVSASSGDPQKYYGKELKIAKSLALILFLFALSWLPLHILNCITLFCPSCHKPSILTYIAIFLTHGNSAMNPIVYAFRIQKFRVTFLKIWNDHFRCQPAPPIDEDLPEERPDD

CHO = experiment: Selectivity ratio of Ki for human recombinant adenosine A2A receptor expressed in CHO cells to Ki for adenosine A2A receptor in rat brain striatal membrane; assay type: cell-based
Summary of the method: (§3)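 Ki ratios from radioligand competition binding. Rat A1 used brain cortical membranes and rat A2A used brain striatal membranes. Human A1 and A2A used membranes of CHO cells expressing the receptors. A1 radioligand [³H]CCPA; A2A radioligand [³H]MSX-2. Potent compounds were tested at 6–7 concentrations spanning 3 orders of magnitude.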

Adenosine receptor A2a [10] = target: T1, Adenosine receptor A2a; experiment: Displacement of [3H]MSX-2 from rat adenosine A2A receptor
Rattus norvegicus = organism: Rattus norvegicus; experiment: Selectivity ratio of Ki for adenosine A1 receptor in rat brain cortical membrane to Ki for adenosine A2A receptor in rat brain striatal membrane; assay type: cell membranes; summary of the method: as §3
Adenosine receptor A2b = target: T5, Adenosine receptor A2b (Homo sapiens, UniProt P29275); experiment: Displacement of [3H]ZM241385 from human adenosine A2B receptor expressed in CHO cells; assay type: cell-based
T5 sequence (P29275 whole entry): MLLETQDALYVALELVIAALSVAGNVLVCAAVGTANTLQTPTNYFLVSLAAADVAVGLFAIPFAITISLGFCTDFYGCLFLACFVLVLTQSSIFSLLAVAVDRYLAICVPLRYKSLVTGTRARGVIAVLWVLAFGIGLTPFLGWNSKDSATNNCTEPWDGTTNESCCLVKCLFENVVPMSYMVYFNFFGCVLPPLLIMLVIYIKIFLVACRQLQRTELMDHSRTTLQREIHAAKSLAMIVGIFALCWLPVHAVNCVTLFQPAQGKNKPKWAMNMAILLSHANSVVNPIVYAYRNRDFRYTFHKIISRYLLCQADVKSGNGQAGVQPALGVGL

Mus musculus [11] = experiment: Neurotoxicity in F1 albino mouse assessed as minimal motor impairment at 300 mg/kg, ip after 0.25 hrs by rotorod test; assay type: toxicity, organism-based; set-up: dose 300 mg/kg, route intraperitoneal; details: in vivo; summary of the method: as §1
Mus musculus [12] = experiment: Neurotoxicity in F1 albino mouse assessed as minimal motor impairment at 300 mg/kg, ip after 1 hr by rotorod test; assay type: toxicity, organism-based; set-up: dose 300 mg/kg, route intraperitoneal; details: in vivo; summary of the method: as §1
Adenosine receptor A3 = target: T6, Adenosine receptor A3 (Homo sapiens, UniProt P0DMS8); experiment: Displacement of [3H]PSB-11 from human recombinant adenosine A3 receptor expressed in CHO cells; assay type: cell-based
T6 sequence (P0DMS8 whole entry): T3 sequence (whole entry)

Adenosine receptor A2a [13] = target: Adenosine receptor A2a (Homo sapiens, UniProt P29274); experiment: Antagonist activity human recombinant adenosine A2A receptor expressed in CHO cells assessed as inhibition of NECA-mediated [3H]cAMP accumulation after 15 mins by liquid scintillation counting; assay type: functional, cell-based
Summary of the method: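 Stably transfected CHO cells (human A2A), 200,000 cells/well, washed and preincubated 2 h at 37 °C in HBSS (pH 7.3) with 1 U/ml adenosine deaminase. Ro20-1724 (final 40 µM) added for 15 min. NECA dilutions ± a single test concentration in HBSS with 5% DMSO, in triplicate, for 15 min. Hot-lysis; cAMP quantified by [3H]cAMP competition against a standard curve; three separate experiments.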

Adenosine receptor A1 [14] = target: T7, Adenosine receptor A1 (Rattus norvegicus, UniProt P25099); experiment: Displacement of [3H]CCPA from adenosine A1 receptor in rat brain cortical membrane; assay type: cell membranes
T7 sequence (P25099 whole entry): T2 sequence (whole entry)

Mus musculus [15] = experiment: Neurotoxicity in F1 albino mouse assessed as minimal motor impairment at 300 mg/kg, ip after 0.5 hrs by rotorod test; assay type: toxicity, organism-based; set-up: dose 300 mg/kg, route intraperitoneal; details: in vivo; summary of the method: as §1
[16] = target: T8, Adenosine receptor A2b (Homo sapiens) (UniProt P29275); experiment: Displacement of [3H]ZM241385 from human adenosine A2B receptor expressed in CHO cells at 10 uM; assay type: cell-based; summary of the method: as §2
T8 sequence (whole entry): T5 sequence (P29275 whole entry)

Mus musculus [17] = experiment: Anticonvulsant activity in F1 albino mouse assessed as protection against maximal electroshock-induced seizures at 300 mg/kg, ip after 0.5 hrs; assay type: functional, organism-based; set-up: dose 300 mg/kg; summary of the method: as §1
Mus musculus [18] = experiment: Anticonvulsant activity in F1 albino mouse assessed as protection against subcutaneous pentylenetetrazole-induced seizures at 300 mg/kg, ip after 0.25 hrs; assay type: functional, organism-based; set-up: dose 300 mg/kg; summary of the method: as §1
Adenosine receptor A1 [19] = target: T9, Adenosine receptor A1 (Homo sapiens, UniProt P30542); experiment: Displacement of [3H]CCPA from human recombinant adenosine A1 receptor expressed in CHO cells; assay type: cell-based
T9 sequence (P30542 whole entry): T4 sequence (whole entry)

Mus musculus [20] = experiment: Neurotoxicity in F1 albino mouse assessed as minimal motor impairment at 300 mg/kg, ip after 4 hrs by rotorod test; assay type: toxicity, organism-based; set-up: dose 300 mg/kg, route intraperitoneal; details: in vivo; summary of the method: as §1
Mus musculus [21] = experiment: Anticonvulsant activity in F1 albino mouse assessed as protection against maximal electroshock-induced seizures at 300 mg/kg, ip after 0.25 hrs; assay type: functional, organism-based; set-up: dose 300 mg/kg; summary of the method: as §1

T1 sequence (P30543 whole entry): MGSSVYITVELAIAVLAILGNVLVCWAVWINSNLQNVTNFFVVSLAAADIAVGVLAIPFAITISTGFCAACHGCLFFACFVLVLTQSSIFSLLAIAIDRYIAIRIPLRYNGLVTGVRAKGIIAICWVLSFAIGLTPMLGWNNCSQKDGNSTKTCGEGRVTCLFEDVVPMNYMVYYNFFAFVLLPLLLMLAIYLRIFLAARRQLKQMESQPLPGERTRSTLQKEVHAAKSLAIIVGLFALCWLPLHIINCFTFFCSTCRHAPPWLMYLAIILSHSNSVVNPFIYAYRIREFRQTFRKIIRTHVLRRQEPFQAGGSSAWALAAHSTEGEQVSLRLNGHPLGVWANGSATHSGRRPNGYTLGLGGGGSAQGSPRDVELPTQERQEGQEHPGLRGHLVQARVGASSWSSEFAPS
Chain of Adenosine receptor A2a (Homo sapiens, UniProt P29274) (P29274 whole entry): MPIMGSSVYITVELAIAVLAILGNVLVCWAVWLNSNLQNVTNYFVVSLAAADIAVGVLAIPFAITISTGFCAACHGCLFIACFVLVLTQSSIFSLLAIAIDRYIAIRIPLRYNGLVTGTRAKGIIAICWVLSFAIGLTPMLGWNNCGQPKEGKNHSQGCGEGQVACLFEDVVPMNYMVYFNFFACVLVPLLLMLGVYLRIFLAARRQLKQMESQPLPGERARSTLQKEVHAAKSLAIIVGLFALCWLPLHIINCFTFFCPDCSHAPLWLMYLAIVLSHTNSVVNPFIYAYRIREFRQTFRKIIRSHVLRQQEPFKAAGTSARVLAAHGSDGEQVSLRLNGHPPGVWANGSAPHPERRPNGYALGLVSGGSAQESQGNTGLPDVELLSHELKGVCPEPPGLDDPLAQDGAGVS

## CC1CCC(N2CCCn3c2nc2c3c(=O)n(C)c(=O)n2C)CC1 (mixture of isomers)
Mus musculus [1]
  Activity: inactive
Adenosine receptor A2a [2]
  IC50: 251 nM
[3]
  inhibition: 38%
Mus musculus [4]
  Activity: Active
Mus musculus [5]
  Activity: inactive
Mus musculus [6]
  Activity: inactive
Mus musculus [7]
  Activity: Toxic
[8]
  inhibition: 16%
[9]
  inhibition: 28%
CHO
  Ratio Ki: 3
Adenosine receptor A2a [10]
  IC50: 263 nM
Rattus norvegicus
  Ratio Ki: > 100
Adenosine receptor A2b
  Ki: > 10000 nM
Mus musculus [11]
  Activity: Non-toxic
Mus musculus [12]
  Activity: Non-toxic
Adenosine receptor A3
  Ki: > 10000 nM
Adenosine receptor A2a [13]
  Kb: 644 nM
Adenosine receptor A1 [14]
  Ki: ≥ 25000 nM
Mus musculus [15]
  Activity: Non-toxic
[16]
  inhibition: 16%
Mus musculus [17]
  Activity: inactive
Mus musculus [18]
  Activity: inactive
Adenosine receptor A1 [19]
  Ki: > 10000 nM
Mus musculus [20]
  Activity: Non-toxic
Mus musculus [21]
  Activity: inactive
